Series [1] deals with Huh-7. As to the kind of experiment: Cytotoxicity against human HuH7 cells up to 512 uM after 72 hrs by MTT assay. Type of series: cell-based. The conditions noted are these: huh-7, 72 h. In short, it runs like this: (§1)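 Cells trypsinized in exponential growth and plated at 2000 (HuH7) or 1000 (HEK293) per well. Allowed to attach 96 h at 37°C, 5% CO2. Drug diluted in medium with 1% DMSO final, then 72 h at 37°C, 5% CO2. Viability read by MTT colorimetric assay.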

The test system of series [2] is HEK293. As to the kind of experiment: Cytotoxicity against human HEK293 cells up to 512 uM after 72 hrs by MTT assay. Format: cell-based. The conditions noted are these: hek293, 72 h. In short, it runs like this:
as §1

For series [3], the system named is Hepatitis C virus isolate HC-J4. As to the kind of experiment: Inhibition of HCV genotype 1b J4 N-terminal His-tagged NS5Bdelta21 polymerase expressed in Escherichia coli C41(DE3) assessed as amount of double-stranded RNA synthesis at 20 uM.
Series [4] in a line: Inhibition of HCV genotype 1b J4 N-terminal His-tagged NS5Bdelta21 polymerase expressed in Escherichia coli C41(DE3) assessed as amount of double-stranded RNA synthesis. Details: species or system Hepatitis C virus isolate HC-J4.
For series [5], the system named is Hepatitis C virus isolate HC-J4. As to the kind of experiment: Ratio of IC50 for HCV genotype 1b J4 NS5Bdelta21 polymerase P495L mutant to IC50 for HCV genotype 1b J4 wild type N-terminal His-tagged NS5Bdelta21 polymerase. In short, it runs like this:
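IC50 measured in cell-free poly U/ATP double-stranded RNA synthesis assay for purified His-tagged NS5BΔ21 P495L mutant and wild type, both prepared identically by Ni-NTA purification. Mutant IC50 divided by wild-type IC50 and reported as fold difference. A Thumb Pocket I benzimidazole inhibitor served as control.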

The subject of series [6] is Hepatitis C virus. As to the kind of experiment: Antiviral activity against HCV JFH-1 assessed as inhibition of viral replication by cell based assay. Type of series: functional, organism-based, Hepacivirus hominis.

For the compound `CC(C)c1ccc(/C=C2\Oc3cc(O)cc(O)c3C2=O)cc1`, the Activity result in series [1] and in series [2] was “Non-toxic” each time. Also, the inhibition in series [3] amounted to 78%. For the same compound, the IC50 in series [4] worked out at 3.1 µM.

For `O=C1/C(=C/c2ccc(O)cc2)Oc2cc(O)ccc21`, the Activity result in series [1] and in series [2] was “Non-toxic” each time. In series [3], the inhibition worked out at 35%. In addition, in series [4], the IC50 was over 20 µM.

With `O=C1/C(=C/c2ccccc2F)Oc2cccc(O)c21`, the Activity result in series [1] and in series [2] was “Non-toxic” each time. Besides, the inhibition in series [3] stood at 58%. The IC50 in series [4] was over 20 µM.

In the case of `O=C1/C(=C/c2ccccc2O)Oc2cccc(O)c21`, the Activity entry in series [1] and in series [2] was “Non-toxic” each time. In series [3], the inhibition worked out at 56%. For the same compound, the IC50 in series [4] was determined as 11.1 µM.

In the case of `O=C1/C(=C/c2ccc(C3CCCCC3)cc2)Oc2cc(O)cc(O)c21`, the Activity entry in series [1] and in series [2] was “Non-toxic” in each case. The inhibition in series [3] was 92%. Besides, the IC50 in series [4] is 2.3 µM.

Take `O=C1/C(=C/c2ccc(F)cc2F)Oc2cccc(F)c21`: the Activity result in series [1] and in series [2] was “Non-toxic” in each case. In addition, the inhibition in series [3] is 10%. For the same compound, the IC50 in series [4] was over 20 µM.

Consider `O=C1/C(=C/c2ccc(C3CCCCC3)cc2)Oc2cc(OCc3ccccc3)cc(OCc3ccccc3)c21`, for which the Activity result in series [1] and in series [2] was “Non-toxic” each time. Further, the inhibition in series [3] was 3%. Further, the IC50 in series [4] was over 20 µM.

Consider `CCCCc1ccc(/C=C2\Oc3ccccc3C2=O)cc1`, for which the Activity result in series [1] and in series [2] was “Non-toxic” each time. The IC50 in series [4] is over 20 µM.

On to `COc1cc(OC)c(/C=C2\Oc3cccc(O)c3C2=O)c(OC)c1`, for which the Activity result in series [1] and in series [2] was “Non-toxic” throughout. In series [3], the inhibition worked out at 52%. Also, the IC50 in series [4] was over 20 µM.

Consider `O=C1/C(=C/c2ccccc2)Oc2cccc(O)c21`, for which the Activity result in series [1] and in series [2] was “Non-toxic” in each case. The inhibition in series [3] turned out to be 57%. Besides, the IC50 in series [4] worked out at 14.6 µM.

Turning to `COc1ccc(/C=C2\Oc3cc(O)cc(O)c3C2=O)c(OC)c1OC`, the Activity entry in series [1] and in series [2] was “Non-toxic” each time. Moreover, in series [3], the inhibition is 50%. Further, in series [4], the IC50 is over 20 µM.

Consider `CN1CCN(c2ccc(/C=C3\Oc4cccc(O)c4C3=O)cc2)CC1`, for which the Activity result in series [1] and in series [2] was “Non-toxic” each time. For the same compound, the inhibition in series [3] was 94%. Moreover, in series [4], the IC50 stood at 3.8 µM.

On to `COc1cc(OC)c2c(c1)O/C(=C\c1ccc(C3CCCCC3)cc1)C2=O`, for which the Activity entry in series [1] and in series [2] was “Non-toxic” in each case. Further, the inhibition in series [3] was 2%. Further, in series [4], the IC50 is over 20 µM.

For the compound `CCCCc1ccc(/C=C2\Oc3cc(OC)cc(OC)c3C2=O)cc1`, the Activity result in series [1] and in series [2] was “Non-toxic” throughout. The inhibition in series [3] was 3%. In series [4], the IC50 is over 20 µM.

As to `O=C1/C(=C/c2cccc(O)c2)Oc2cc(O)ccc21`, the Activity result in series [1] and in series [2] was “Non-toxic” in each case. In addition, in series [3], the inhibition turned out to be 10%. Moreover, the 50% inhibitory concentration (IC50) in series [4] was over 20 µM.

On to `O=C1/C(=C/c2ccccc2O)Oc2cc(O)ccc21`, for which the Activity result in series [1] and in series [2] was “Non-toxic” each time. Further, the inhibition in series [3] is 18%. The concentration for half-maximal inhibition (IC50) in series [4] was over 20 µM.

With `CCCCc1ccc(/C=C2\Oc3cccc(O)c3C2=O)cc1`, the Activity result in series [1] and in series [2] was “Non-toxic” throughout. In series [3], the inhibition came to 42.7%. The IC50 in series [4] is over 20 µM.

For the compound `O=C1/C(=C/c2ccc(F)cc2)Oc2cc(O)cc(O)c21`, the Activity result in series [1] and in series [2] was “Non-toxic” each time. Besides, in series [3], the inhibition turned out to be 80%. Also, the IC50 in series [4] was found to be 11.2 µM.

Turning to `O=C1/C(=C/c2ccccc2O)Oc2cc(O)cc(O)c21`, the Activity entry in series [1] and in series [2] was “Non-toxic” each time. The inhibition in series [3] is 33%. Further, the IC50 in series [4] was over 20 µM.

As for `CC(=O)Nc1ccc(-c2ccc(Cl)cc2)c(COc2ccc(-c3nc4cc(C(=O)O)ccc4n3C3CCCCC3)cc2)c1`, in series [5], the Ratio IC50 was 10.

Regarding `O=C1/C(=C/c2ccc(O)c(O)c2)Oc2cc(O)cc(O)c21` [AUREUSIDIN], in series [3], the inhibition is 85%. In series [4], the IC50 stood at 5.4 µM.

Consider `COc1ccc(/C=C2\Oc3cccc(O)c3C2=O)c(OC)c1`, for which the Activity entry in series [1] and in series [2] was “Non-toxic” throughout. The inhibition in series [3] was 75%. Moreover, the concentration for half-maximal inhibition (IC50) in series [4] was 9.7 µM.

Turning to `O=C1/C(=C/c2ccc(O)cc2O)Oc2cccc(O)c21`, the Activity result in series [1] and in series [2] was “Non-toxic” each time. Further, the inhibition in series [3] amounted to 94%. The IC50 in series [4] was 2.6 µM.

Regarding `COc1cc(OC)c2c(c1)O/C(=C\c1cccc(O)c1)C2=O`, the Activity result in series [1] and in series [2] was “Non-toxic” in each case. The inhibition in series [3] was 11%. In addition, in series [4], the IC50 was over 20 µM.

As for `CCCCn1cc(/C=C2\Oc3cc(O)cc(O)c3C2=O)c2ccccc21`, the Activity result in series [1] and in series [2] was “Non-toxic” each time. In addition, in series [3], the inhibition stood at 95%. For the same compound, the IC50 in series [4] was found to be 2.2 µM.

Turning to `CCCCc1ccc(/C=C2\Oc3cc(F)cc(F)c3C2=O)cc1`, the Activity entry in series [1] and in series [2] was “Non-toxic” throughout. Also, the IC50 in series [4] is over 20 µM.

Take `COc1cc(OC)c2c(c1)O/C(=C\c1ccc(C)cc1C)C2=O`: the Activity entry in series [1] and in series [2] was “Non-toxic” in each case. In addition, the inhibition in series [3] came out at 14%. Besides, the IC50 in series [4] is over 20 µM.

Consider `CC(C)(C)c1ccc(/C=C2\Oc3cccc(O)c3C2=O)cc1`, for which the Activity entry in series [1] and in series [2] was “Non-toxic” in each case. For the same compound, in series [3], the inhibition is 60.8%. In addition, in series [4], the IC50 is over 20 µM.

Take `COc1cc(OC)c2c(c1)O/C(=C\c1ccccc1O)C2=O`: the Activity entry in series [1] and in series [2] was “Non-toxic” in each case. The inhibition in series [3] worked out at 0.7%. Also, the IC50 in series [4] was over 20 µM.

As for `CCCCc1ccc(/C=C2\Oc3cc(O)cc(O)c3C2=O)cc1`, the Activity result in series [1] and in series [2] was “Non-toxic” each time. The inhibition in series [3] is 93%. For the same compound, the IC50 in series [4] is 2.5 µM.

In the case of `Cc1ccc(/C=C2\Oc3cccc(O)c3C2=O)c(C)c1`, the Activity entry in series [1] and in series [2] was “Non-toxic” each time. Moreover, in series [3], the inhibition turned out to be 64%. Further, the IC50 in series [4] was 5.8 µM.

For the compound `O=C1/C(=C/c2ccc(O)cc2)Oc2cc(O)cc(O)c21`, the IC50 came out at 40 µM in series [6] and 9.7 µM in series [4]. Moreover, the Activity entry in series [1] and in series [2] was “Non-toxic” in each case. Further, in series [3], the inhibition came to 61%.

In the case of `O=C1/C(=C/c2ccc(N3CCOCC3)cc2)Oc2cc(O)cc(O)c21`, the Activity entry in series [1] and in series [2] was “Non-toxic” in each case. The inhibition in series [3] came out at 66%. Further, in series [4], the IC50 was 11.4 µM.

For `O=C1/C(=C/c2ccccc2)Oc2cc(O)cc(O)c21`, the Activity result in series [1] and in series [2] was “Non-toxic” throughout. Also, the inhibition in series [3] was 59%. The IC50 in series [4] was 15.1 µM.

With `O=C1/C(=C/c2cccc(O)c2)Oc2cccc(O)c21`, the Activity result in series [1] and in series [2] was “Non-toxic” in each case. Moreover, the inhibition in series [3] is 37%. The IC50 in series [4] is over 20 µM.

Regarding `CC(C)c1ccc(/C=C2\Oc3cccc(O)c3C2=O)cc1`, the Activity result in series [1] and in series [2] was “Non-toxic” throughout. Also, the inhibition in series [3] came out at 29.9%. For the same compound, the IC50 in series [4] is over 20 µM.

For the compound `O=C1/C(=C/c2ccc(O)cc2O)Oc2cc(O)cc(O)c21`, the Activity entry in series [1] and in series [2] was “Non-toxic” throughout. In addition, the inhibition in series [3] was 81%. The IC50 in series [4] was determined as 5.8 µM.

For `COc1cccc(OC)c1/C=C1\Oc2cccc(O)c2C1=O`, the Activity entry in series [1] and in series [2] was “Non-toxic” in each case. The inhibition in series [3] came out at 47%. For the same compound, the IC50 in series [4] is over 20 µM.

On to `CCc1ccc(/C=C2\Oc3cc(O)cc(O)c3C2=O)cc1`, for which the Activity entry in series [1] and in series [2] was “Non-toxic” throughout. Further, the inhibition in series [3] came out at 79%. For the same compound, in series [4], the IC50 worked out at 3.6 µM.

For `COc1cccc(/C=C2\Oc3cc(O)cc(O)c3C2=O)c1OC`, the Activity entry in series [1] and in series [2] was “Non-toxic” throughout. In addition, the inhibition in series [3] amounted to 74%. Also, in series [4], the IC50 is over 20 µM.

As for `COc1cc(OC)c2c(c1)O/C(=C\c1ccc(O)cc1)C2=O`, the Activity result in series [1] and in series [2] was “Non-toxic” throughout. For the same compound, the inhibition in series [3] was 37%. Further, the IC50 in series [4] is over 20 µM.

(Values after ChEMBL document CHEMBL1811757, “Discovery of naturally occurring aurones that are potent allosteric inhibitors of hepatitis C virus RNA-dependent RNA polymerase” (J Med Chem, 2011).)
